CCR6 antagonist: antagonists of human CCR6 receptor. P51684. CHO-K1 CCR6 PathHunter beta-arrestin, luminescence, CCL20-stimulated. inhibition, % at 20 µM. 340,000 compounds, 0.49% hits. AID 493098;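 active means compounds whose inhibition of the agonist-driven luminescence signal at 20 µM reaches about 50%, limit read from the data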;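 further: cells stimulated with CCL20 at 14 nM final; plate controls were DMSO with CCL20 for no effect and DMSO without agonist for full effect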
Target sequence (P51684 whole entry, looked up): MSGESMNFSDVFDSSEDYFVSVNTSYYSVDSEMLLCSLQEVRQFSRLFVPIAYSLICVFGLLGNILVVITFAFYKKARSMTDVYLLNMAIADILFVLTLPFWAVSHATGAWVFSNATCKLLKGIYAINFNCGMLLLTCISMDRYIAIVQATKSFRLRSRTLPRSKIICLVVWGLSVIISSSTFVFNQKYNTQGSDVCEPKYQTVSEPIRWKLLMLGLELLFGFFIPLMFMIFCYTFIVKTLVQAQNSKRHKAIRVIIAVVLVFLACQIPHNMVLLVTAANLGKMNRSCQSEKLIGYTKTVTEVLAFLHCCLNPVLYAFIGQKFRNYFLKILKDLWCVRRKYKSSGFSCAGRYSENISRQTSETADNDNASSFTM
m5-HT2A agonist: agonists of mouse serotonin 5-HT2A receptor (HTR2A). CHO-K1 mHTR2A beta-arrestin complementation, luminescence; percent of 30 µM serotonin response. activation, % at 7.6 µM. 360,000 compounds, 0.66% hits. P35363;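 active means activation above a run cutoff, the mean activation of all tested compounds plus 3 SD, cut at about 14% in these data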;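 further: 0% = plate median of compound wells and 100% = 30 µM serotonin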
APJ agonist: agonists of human APJ apelin receptor; P35414; CHO-K1 APJ PathHunter beta-arrestin, luminescence; 0% DMSO wells, 100% apelin; activation, % at 20 µM; 330,000 compounds, 0.11% hits; AID 2520;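 active means activation more than six SD over the plate average, tested at 20 µM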;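 further: 0% = DMSO alone and 100% = apelin-13 at 10 nM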
Target sequence (P35414 whole entry, looked up): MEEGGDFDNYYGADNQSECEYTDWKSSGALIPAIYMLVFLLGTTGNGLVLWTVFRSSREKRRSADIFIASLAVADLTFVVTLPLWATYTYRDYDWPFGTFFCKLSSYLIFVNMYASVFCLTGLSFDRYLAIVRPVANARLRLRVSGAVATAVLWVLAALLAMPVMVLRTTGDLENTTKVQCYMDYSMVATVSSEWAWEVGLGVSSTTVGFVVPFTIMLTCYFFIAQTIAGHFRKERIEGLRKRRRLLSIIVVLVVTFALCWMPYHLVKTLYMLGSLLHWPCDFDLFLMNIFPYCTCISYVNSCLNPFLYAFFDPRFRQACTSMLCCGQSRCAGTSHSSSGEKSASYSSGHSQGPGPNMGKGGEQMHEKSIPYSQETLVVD
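Test system: CHO-K1 APJ beta-arrestin complementation cell line. Amount: cell density 1000 per well. Controls: DMSO negative, 10 nM Apelin-13 positive. Signal: luminescent beta-gal fragment complementation, chemiluminescent substrate. Read-out basis: agonist-driven arrestin binding to APJ. Timing: compound stimulation 90 min at 25 °C, detection 60 min.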
APJ antag: APJ receptor antagonism. 330,000 compounds, 0.32% hits. AID 2521. CHO-K1 APJ beta-arrestin complementation, luminescence. inhibition, % at 20 µM. P35414;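 active means inhibition above about 40% at 20 µM, limit read from the data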;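 further: cells challenged with 10 nM apelin-13 agonist together with compound; plate controls were apelin-13 plus DMSO wells for no effect and DMSO wells lacking apelin-13 for full effect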
EBI2 antag: blocks human EBI2 receptor beta-arrestin signaling. 360,000 compounds, 0.81% hits. EBI2 beta-arrestin recruitment, luminescence, 7a,25-OHC stimulated. AID 651636. inhibition, % at 5 µM. P32249; in the data active means inhibition above about 38%;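 further: enzyme fragment complementation signal reports receptor beta-arrestin coupling in cells; 0% = agonist plus DMSO wells and 100% = wells without agonist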
CXCR6 inh: inhibitors of human CXCR6 receptor | CHO-K1 PathHunter CXCR6 beta-arrestin, luminescence | inhibition, % at 20 µM | 360,000 compounds, 0.36% hits | AID 602244; in the data active means inhibition above about 34%, passing the limit was not always enough;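 further: antagonist mode with CXCL16 agonist at 10 nM final; 0% = 10 nM CXCL16 with DMSO and 100% = unstimulated wells without agonist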
CXCR6 antag conf: confirmation of human CXCR6 receptor antagonists | shares compounds with CXCR6 inh | CHO-K1 CXCR6 PathHunter beta-arrestin, luminescence | inhibition, % at 20 µM | 700 compounds, 65% hits;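 active means mean inhibition over four retests above 40%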;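 further: receptor stimulated with 10 nM CXCL16 agonist; beta-galactosidase fragment complementation upon beta-arrestin recruitment to receptor; plate controls were CXCL16 plus DMSO for no effect and DMSO without CXCL16 for full effect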
* marks the source's active call; other numbers are inactive results; / = no result shown. Rows were chosen to be rich in hits. Some 2.1% of all compounds tested hit in one or more screens of this group.

SMILES | CCR6 antagonist | m5-HT2A agonist | APJ agonist | APJ antag | EBI2 antag | CXCR6 inh | CXCR6 antag conf
CCOc1ccc(N(CC(=O)Nc2ccccc2C(=O)N2CCOCC2)S(=O)(=O)c2ccc(F)cc2)cc1 | 3.1 | -1.0 | -4.1 | 2.7 | -0.1 | 70.4* | -4.6
COc1ccc(NC(=S)N(CCc2c(C)[nH]c3ccccc23)Cc2cccnc2)cc1 | 7.2 | 13.0 | -4.1 | -7.2 | 4.8 | 37.2* | 23.4
CCOc1cc(/C=C/c2cccc[n+]2C)ccc1OCC(=O)Nc1ccc(C)cc1 | -1.0 | -1.0 | -0.1 | 10.5 | 1.2 | -5.7 | /
O=C(C(=Cc1ccc(F)cc1)C(=O)c1ccccc1)c1ccccc1 | / | -8.0 | / | / | 25.2 | 42.3* | 58.5*
Cc1ccc(S(=O)(=O)ON2C(=O)c3ccccc3C2=O)c(C)c1 | 61.1* | 1.6 | / | / | 3.8 | 66.7* | 27.0
CC(=NNC(=S)N1CCCCC1)c1ccccn1 | / | 3.1 | / | / | -9.6 | -16.9 | /
CCOC(=O)N1CCN(S(=O)(=O)c2cccc3ccc(C)nc23)CC1 | -3.2 | -4.4 | 1.5 | -0.3 | -4.0 | 84.3* | 14.6
CN1C(=O)/C(=N/OC(=O)c2ccccc2)c2ccccc21 | 43.7 | 1.3 | -4.0 | 31.1 | -8.9 | 40.0* | 34.8
CCOc1ccc(NC(=O)Cn2sc3nc(C)cc(C)c3c2=O)cc1 | 28.7 | -0.3 | -0.3 | -30.0 | 16.4 | 38.1* | 35.0
CCC1(c2ccc(F)cc2)NC(=O)N(CC(=O)Nc2ccccc2Cl)C1=O (stereo not given) | 2.2 | 6.8 | 2.6 | -9.2 | -5.0 | -1.7 | /
O=C1c2cccc3c([N+](=O)[O-])ccc(c23)C(=O)N1c1ccccn1 | / | -0.4 | 0.0 | 30.4 | 24.3 | 51.8* | 52.5*
CC(=O)Nc1ccc(Sc2ccc([N+](=O)[O-])o2)cc1 | 57.0* | -4.4 | / | / | 27.1 | 51.7* | 59.7*
Cc1ccc(C)c(CN2CCC(CNC(=O)Nc3ccc(Cl)cc3)CC2)c1 | 6.9 | -11.2 | -2.1 | 0.3 | 21.2 | -10.6 | /
CCOc1cccc(CNCc2cccnc2)c1OCc1ccccc1 | 4.8 | 3.1 | -2.7 | 4.0 | -3.6 | -2.6 | /
COc1ccc(OCc2cc(C(=O)NC(C)c3cnn(C)c3)no2)c(Cl)c1 (stereo not given) | 12.2 | -5.6 | 4.0 | -12.1 | 8.8 | -0.2 | /
C[C@H]1CN([C@@H](C)CO)C(=O)CCCn2nncc2CO[C@@H]1CN(C)Cc1ccccc1C(F)(F)F | / | 10.3 | / | / | -1.2 | 39.3* | 1.2
COc1cccc(/C=C/C(=O)NNC(=O)CCN2CCN(Cc3ccccc3)CC2)c1 | 6.7 | -0.6 | -2.4 | 16.6 | 15.4 | 5.3 | /
CCc1nc2c(OCCC3CCCCC3)cccn2c1N(C)C(=O)c1ccc(C)cc1 | / | -11.1 | / | / | 28.7 | 41.8* | 48.3*
Cc1cc(C)c2c(=O)n(CC(=O)Nc3ccc(Cl)cc3)sc2n1 | 11.1 | 5.5 | 5.6 | 1.1 | 7.9 | 64.6* | 10.4
Cn1cc(C(C[N+](=O)[O-])c2ccccc2)c2ccccc21 (stereo not given) | 17.6 | 2.9 | -0.8 | -4.8 | 2.2 | -0.8 | /
C=CCNC(=O)Nc1cc(Cl)ccc1OC | -0.7 | 1.0 | -0.5 | 4.6 | -10.8 | -1.2 | /
COc1ccc(-c2ccc(C(=O)NCc3ccncc3)c3occc23)c(C)c1 | / | -5.4 | / | / | -3.2 | -5.3 | /
FC(F)Oc1ccccc1/C=N/n1cnc2ccccc21 | -0.1 | 6.2 | -3.8 | -2.8 | -0.8 | 49.9* | 8.0
CC(C)CN(CCCNC(=O)CC1Oc2ccccc2NC1=O)CC(C)C (stereo not given) | 0.2 | 2.1 | -4.6 | 12.5 | -2.6 | -1.9 | /
Cc1cc(=O)[nH]c(N=N/C(=N/Nc2ccccc2C)c2ccccc2)n1 | 21.1 | 3.9 | -6.6 | 11.6 | -11.1 | 2.8 | /
SMILES | CCR6 antagonist | m5-HT2A agonist | APJ agonist | APJ antag | EBI2 antag | CXCR6 inh | CXCR6 antag conf
Cc1ccc(NS(=O)(=O)c2cc([N+](=O)[O-])ccc2NNC(=S)Nc2cc(C)ccc2C)c(C)c1 | 86.4* | 1.4 | -8.1 | 53.4* | 12.8 | 63.2* | 64.3*
CCc1nnc(NS(=O)(=O)c2ccc(Nc3ccc([N+](=O)[O-])c4nonc34)cc2)s1 | 72.7* | -9.7 | -8.6 | 65.2* | 8.6 | 48.2* | 41.6*
Cc1cc(Oc2ccc(C)c(Cl)c2)nc(SCC(=O)c2ccccc2)n1 | 17.6 | -6.2 | -1.2 | -3.7 | 10.2 | -1.6 | /
Cc1occc1C(=O)NNC(=S)NC(=O)COc1ccc(Cl)cc1Cl | 47.5 | 11.4 | -4.2 | 29.0 | 3.0 | 41.5* | 36.6
CC(=O)OCCNc1cc(SC(C)C)c2nonc2c1[N+](=O)[O-] | 18.0 | 3.0 | -3.3 | 5.0 | 9.4 | 10.1 | /
COc1ccc(CC(=O)N2CCC(CCC(=O)Nc3ccccc3)CC2)cc1 | -8.2 | 5.8 | -2.6 | -32.3 | 3.3 | 0.5 | /
Cc1ccc(S(=O)(=O)N/N=C\c2cc([N+](=O)[O-])ccc2Cl)cc1 | 40.0 | -0.5 | -9.8 | 20.9 | 1.6 | 29.0 | /
Cc1cc(NC(=O)C23CC4CC(CC(C4)C2)C3)n[nH]1 | 4.0 | -0.8 | -2.5 | -9.6 | -2.8 | 3.3 | /
CN(CC(=O)Nc1ccc(F)cc1)C(=O)COC(=O)CN1C(=O)NC2(CCCC2)C1=O | 2.6 | -11.5 | 1.1 | 7.6 | -13.0 | 46.4* | 16.5
C=CC[C@@H](CC(=O)N(CCO)Cc1ccccc1)C(=O)N[C@@H](COC(=O)[C@@H](CC=C)Cc1ccc(F)cc1)Cc1ccccc1 | 27.5 | -3.9 | -5.3 | 4.6 | 7.7 | 41.8* | 23.4
CCc1nnc(NC(=O)c2cc(-c3ccncc3)nc3ccccc23)s1 | -2.8 | 4.0 | -1.3 | -13.1 | -11.0 | 47.4* | 29.0
O=C(NCc1ccc2c(c1)OCO2)c1nc(S(=O)(=O)Cc2ccccc2F)ncc1Cl | 48.6 | -1.2 | 6.2 | 17.8 | 24.1 | 70.3* | 62.1*
Cc1cc(C)c(S(=O)(=O)N2CCCC2=O)cc1N(C)S(C)(=O)=O | 1.6 | -2.4 | 1.3 | 9.4 | -3.0 | -0.5 | /
N=C1SCC(=O)N1c1ncc(Cc2ccccc2Cl)s1 | / | -4.5 | / | / | -8.1 | 50.6* | 58.3*
CCNC(=O)c1nc[nH]c1C(=O)NCC | 24.9 | -0.9 | -4.8 | -10.8 | 4.7 | 59.0* | -0.8
COC(=O)CN(c1ccccc1)S(=O)(=O)c1cc(Br)ccc1OC | 9.1 | 2.6 | -1.4 | 6.2 | -1.3 | 92.1* | 22.4
O=C(COC(=O)c1cccc2ccccc12)NCCCc1ccccc1 | -0.2 | -1.5 | -2.9 | 6.2 | -1.7 | -6.5 | /
COc1ccc(CNC(=O)c2ccccc2NS(C)(=O)=O)cc1 | 4.4 | -1.1 | -4.1 | -3.1 | -4.8 | -2.5 | /

Screens: PubChem BioAssay, several laboratories
